# Screening data deposited in PubChem by Johns Hopkins Ion Channel Center.
# TRPC4 potent: allosteric potentiators of mouse TRPC4 channel; Q9QUQ5; HEK293 TRPC4beta/mu-opioid, DAMGO EC20, Fluo-4 Ca2+ flux; stronger effect = higher value; B-score at 10 µM; 310,000 tested, 0.42% active; AID 2227;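 active = B-score of calcium response area above 5 SD of library B-scores, with initial fluorescence ratio within 5 SD of library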;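 note: B-score of integrated fluorescence ratio over time as area under calcium response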
# Target sequence (Q9QUQ5 whole entry, looked up): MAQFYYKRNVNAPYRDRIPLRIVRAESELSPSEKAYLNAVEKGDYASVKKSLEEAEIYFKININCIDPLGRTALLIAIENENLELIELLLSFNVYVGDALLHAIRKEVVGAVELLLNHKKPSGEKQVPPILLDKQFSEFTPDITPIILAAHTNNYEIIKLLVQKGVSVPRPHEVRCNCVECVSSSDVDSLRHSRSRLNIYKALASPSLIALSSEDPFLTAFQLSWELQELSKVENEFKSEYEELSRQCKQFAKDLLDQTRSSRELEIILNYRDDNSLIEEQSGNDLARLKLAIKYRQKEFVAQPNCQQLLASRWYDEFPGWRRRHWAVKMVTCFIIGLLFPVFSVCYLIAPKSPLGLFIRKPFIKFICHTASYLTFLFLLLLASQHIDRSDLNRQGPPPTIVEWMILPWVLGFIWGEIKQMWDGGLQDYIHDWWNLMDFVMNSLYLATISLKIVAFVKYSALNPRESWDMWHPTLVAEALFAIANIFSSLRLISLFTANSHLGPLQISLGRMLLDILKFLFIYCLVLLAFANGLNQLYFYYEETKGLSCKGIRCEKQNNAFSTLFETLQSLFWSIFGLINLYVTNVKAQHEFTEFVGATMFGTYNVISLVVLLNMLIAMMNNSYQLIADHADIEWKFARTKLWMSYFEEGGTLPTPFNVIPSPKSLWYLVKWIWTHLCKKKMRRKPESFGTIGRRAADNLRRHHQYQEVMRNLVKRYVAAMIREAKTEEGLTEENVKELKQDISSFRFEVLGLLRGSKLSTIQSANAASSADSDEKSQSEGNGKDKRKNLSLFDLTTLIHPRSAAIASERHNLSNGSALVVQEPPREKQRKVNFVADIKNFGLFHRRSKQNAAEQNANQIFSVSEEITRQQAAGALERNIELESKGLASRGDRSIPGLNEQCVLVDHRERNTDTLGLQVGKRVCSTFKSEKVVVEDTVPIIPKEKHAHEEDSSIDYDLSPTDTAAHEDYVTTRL
# Kir21 inh: inhibitors of mouse Kir2.1 inward-rectifier potassium channel; AID 1672; P35561; B-score at 10 µM; 310,000 tested, 0.85% active; HEK293-Kir2.1, FluxOR thallium flux fluorescence; stronger effect = lower value;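 active = fluorescence ratio B-score at or below minus 3 SD of library scores, with starting-brightness B-score within 2 SD, cut at about -4.2 in these data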;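 note: channel flux triggered by added potassium and thallium sulfate stimulus; B-score of peak minus minimum fluorescence over baseline after thallium stimulus; more negative B-score means stronger Kir2.1 block with less thallium influx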
# TRPC6 inhibitor: blocks the mouse TRPC6 cation channel; Q61143; HEK293-TRPC6, membrane potential dye, ACh-evoked depolarization; stronger effect = lower value; B-score at 10 µM; 310,000 tested, 1.1% active; AID 2553;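 active = B-score under library mean minus 3 SD, initial fluorescence not abnormally high, positive integrated signal ratio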;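 note: B-score derived from integrated fluorescence ratio over the kinetic read; more negative B-score means stronger inhibition of depolarization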
# TRPC6 activator: mouse TRPC6 channel activation | Q61143 | 310,000 tested, 0.13% active | HEK293-TRPC6 membrane potential dye fluorescence; stronger effect = higher value | B-score at 10 µM;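 active = B-score of the integrated fluorescence ratio above library mean plus 3 SD, and starting fluorescence ratio within library mean plus 5 SD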;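 note: higher score means more depolarization so channel activation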
# TRPC4 act: opens the mouse TRPC4 cation channel; AID 2237; Q9QUQ5; B-score at 10 µM; 310,000 tested, 0.49% active; HEK293 TRPC4beta/mu-opioid, Fluo4 calcium fluorescence; stronger effect = higher value;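 active = B-score above 5 SD of library B-scores, and initial fluorescence ratio not above library mean plus 5 SD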;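 note: positive B-score marks a calcium rise read as TRPC4 activation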
#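 Assay system: HEK293 cells stably co-expressing mouse TRPC4beta and mu-opioid receptor / Timing: Fluo4 dye loading 45 min at room temperature, 110 s recording / Signal: Fluo4 calcium-sensitive dye fluorescence, kinetic, 1 Hz baseline / Read-out: integrated baseline-normalised fluorescence ratio, converted to per-well B score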
# TRPC4 block: blocks the mouse TRPC4 cation channel; Q9QUQ5; HEK293 TRPC4beta/mu-opioid, DAMGO-evoked Fluo4 calcium flux; stronger effect = lower value; B-score at 10 µM; 300,000 tested, 0.39% active; AID 2247;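 active = B-score over 3 SD under the library average, no early fluorescence shift, positive overall ratio signal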
#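 Test system – stable TRPC4beta/mu-opioid receptor HEK293 cells · Probe or stimulus – DAMGO, a submaximal dose followed by a maximal one · Dosing – one concentration per compound · Signal – Fluo4 calcium fluorescence by kinetic imaging, 5 s 1 Hz baseline · Evaluation – per-well B score of integrated baseline-normalized Fluo4 ratio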
# TRPC4 spec 2: second check of whether TRPC6 inhibitors also affect mouse TRPC4. inhibition, % at 10 µM. AID 2776. 920 tested, 42% active. shares compounds with TRPC6 inhibitor. HEK293 TRPC4/MOR, membrane potential dye fluorescence; channel activated by saturating DAMGO dose;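 active = compounds whose fluorescence signal differed from control wells by over 3 SD, either direction, in both duplicate plates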
# TRPC4 spec: tests whether TRPC6 inhibitors also affect mouse TRPC4; shares compounds with TRPC6 inhibitor; HEK293 TRPC4/mu-opioid, membrane potential fluorescence; activity change, negative = inhibition, % at 10 µM; 920 tested, 61% active; AID 2777;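 active = rise or fall in signal beyond 3 SD of buffer-only wells in both replicate plates, either sign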;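 note: integrated kinetic ratio of fluorescence range over baseline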
# HEK293 MPD ctr 2-1: second counter-screen for TRPC6 inhibitors: parental HEK293 cells; shares compounds with TRPC6 inhibitor; parental HEK293 membrane potential dye fluorescence; maximal acetylcholine challenge after compound addition; signal change vs control, % at 10 µM; 920 tested, 31% active;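 active = membrane potential signal moving either way by over 3 SD of the maximum-effect control, in both duplicate plates, meaning non-specific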
# HEK293 MPD ctr-1: checks TRPC6 inhibitor effects in parental HEK293 cells | shares compounds with TRPC6 inhibitor | parental HEK293 membrane potential dye fluorescence | membrane potential signal change, % at 10 µM | 920 tested, 60% active;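 active = membrane potential signal shifting up or down by more than 3 SD of buffer-only wells, on both duplicate plates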
# HEK293 MPD ctr-2: checks TRPC6 modulator effects in parental HEK293 cells; 2,400 tested, 51% active; membrane potential dye fluorescence; shares compounds with TRPC6 inhibitor; membrane potential signal change, % at 10 µM;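 active = membrane potential signal moves up or down beyond 5 SD from buffer-only wells, on both duplicate plates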
# HEK293 MPD ctr 2-2: second check of TRPC6 modulator effects in parental HEK293 cells; shares compounds with TRPC6 inhibitor; membrane potential dye fluorescence; after compound, maximal acetylcholine stimulation; inhibition, % at 10 µM; 2,400 tested, 14% active; AID 488926;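 active = membrane potential signal drops by more than 5 SD from the mean control signal, in both duplicate plates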;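 note: plate controls were acetylcholine ECmax control wells for no effect and buffer only wells for full effect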
# TRPC4/MOR mod: selectivity of TRPC6 modulators against mouse TRPC4; HEK293 TRPC4/mu-opioid, membrane potential fluorescence; percent change from control (negative = decrease, positive = increase), % at 10 µM; shares compounds with TRPC6 inhibitor; 2,400 tested, 69% active;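 active = membrane potential signal moved up or down beyond 5 SD of buffer control wells, in both duplicate plates, actives on both sides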;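 note: plate controls were assay buffer wells for no effect and DAMGO maximal-effect wells for full effect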
# TRPC4/MOR inh 2: second check of whether TRPC6 modulators also affect mouse TRPC4 | AID 488928 | inhibition, % at 10 µM | 2,400 tested, 55% active | shares compounds with TRPC6 inhibitor | HEK293 TRPC4/mu-opioid, membrane potential dye fluorescence; stimulated with maximal-effect DAMGO;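 active = drop in membrane potential signal beyond 5 SD of the control wells in both duplicate plates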;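 note: TRPC4 counter screen for TRPC6 hits run under conditions tuned for TRPC6 not TRPC4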
# TRPC6 block conf: confirmation of mouse TRPC6 inhibitors; inhibition, % at 10 µM; HEK293-TRPC6, membrane potential dye, ACh-evoked depolarization; 3,300 tested, 43% active; shares compounds with TRPC6 inhibitor; AID 488960;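 active = fluorescence ratio falls more than 5 SD below the full-stimulation control mean, in both duplicate runs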;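 note: integrated fluorescence ratio of peak minus minimum over baseline after agonist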
# TRPC6 act conf: mouse TRPC6 activator confirmation. shares compounds with TRPC6 inhibitor. HEK293-TRPC6 membrane potential dye fluorescence, FDSS. activation, % at 10 µM. 2,800 tested, 11% active;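 active = ratio signal rise beyond 5 SD above unstimulated control wells' mean, seen in both duplicate runs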;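 note: plate controls were buffer EC0 wells for no effect and acetylcholine ECmax response for full effect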
# An asterisk follows results filed as active; i = inactive; . = no result shown. Sampled rows, rich in hits. Any-hit rate of the full collection: about 2.9%.
SMILES,TRPC4 potent,Kir21 inh,TRPC6 inhibitor,TRPC6 activator,TRPC4 act,TRPC4 block,TRPC6 block conf,TRPC6 act conf,others
COc1ccc(OCCNC2CCCC2)cc1,i,1.1,i,i,i,i,.,.,
N=c1c2c3c(sc2ncn1Cc1ccco1)CCCCC3,i,-0.42,i,i,i,i,.,.,
OCCNc1nc(Nc2ccc(Br)cc2)nc2ccccc12,i,-13*,-7*,i,i,i,i,i,TRPC4 spec 2=46%*;TRPC4 spec=-20%*;HEK293 MPD ctr 2-1=i;HEK293 MPD ctr-1=-181%*
COCn1c(-c2ccc(OC)cc2)nc2ccccc21,i,0.04,i,i,i,i,.,.,
O=[N+]([O-])c1ccc(C[n+]2cccc3c4ccccc4ccc32)cc1,i,-0.18,-6*,i,i,i,51%*,i,HEK293 MPD ctr-2=-434%*;HEK293 MPD ctr 2-2=i;TRPC4/MOR mod=-61%*;TRPC4/MOR inh 2=64%*
COc1ccc(Nc2nc(NCC3CCCO3)c3ccccc3n2)c(OC)c1 (centres undefined),i,-9.9*,-9.8*,i,i,-6*,75%*,i,TRPC4 spec 2=48%*;TRPC4 spec=-16%*;HEK293 MPD ctr 2-1=i;HEK293 MPD ctr-1=-223%*
COc1ccc(NC(=O)NNC(=O)COc2ccc3cc(Br)ccc3c2)cc1OC,i,1.4,i,i,i,i,.,.,
CCCCC(=O)N(CCOC)c1nnc(-c2ccccc2C)s1,i,1.1,i,i,i,i,.,.,
C=CCN=c1sc(C(=O)OC)cc(=O)n1CC=C,i,-1.8e-17,i,i,i,i,.,.,
O=S(=O)(NCCNc1ncc(C(F)(F)F)cc1Cl)C(F)(F)F,i,-0.02,-5.3*,i,i,i,50%*,i,HEK293 MPD ctr-2=i;HEK293 MPD ctr 2-2=i;TRPC4/MOR mod=14%*;TRPC4/MOR inh 2=32%*
Cc1ccccc1Nc1c(-c2ccc(N3CCOCC3)cc2)nc2cnccn12,i,0.97,i,i,i,i,.,.,
CC[N+](C)(C)CCN(Cc1ccc(Cl)cc1)c1ccccn1,i,1.2,-6.4*,i,i,i,i,i,HEK293 MPD ctr-2=i;HEK293 MPD ctr 2-2=i;TRPC4/MOR mod=i;TRPC4/MOR inh 2=i
O=C(c1cccs1)N1CCCC(c2nc3c(nnn3Cc3ccc(F)cc3)c(=O)[nH]2)C1 (centres undefined),i,-0.58,-7.5*,i,i,i,i,i,TRPC4 spec 2=i;TRPC4 spec=i;HEK293 MPD ctr 2-1=i;HEK293 MPD ctr-1=i
CCCCOc1ccc(C2=CSC3=NCCN23)cc1[N+](=O)[O-],i,-1.5,-5.1*,i,i,i,44%*,i,HEK293 MPD ctr-2=-75%*;HEK293 MPD ctr 2-2=i;TRPC4/MOR mod=-20%*;TRPC4/MOR inh 2=44%*
CC1CCN(Cc2ccc(NC(=O)C3CCN(c4nnc(-n5cccc5)s4)CC3)cc2)CC1,i,-1.1,-7.8*,i,i,i,i,i,TRPC4 spec 2=71%*;TRPC4 spec=i;HEK293 MPD ctr 2-1=i;HEK293 MPD ctr-1=i
CCCCCC(=O)Nc1ccc2ccccc2c1,i,1.3,i,i,i,i,.,.,
Cc1ccc(C)c(N2CCN(CCCNC(=O)Cn3cc4c(n3)CCC(C)C4)CC2)c1 (centres undefined),i,-4.7*,i,14*,i,i,i,i,HEK293 MPD ctr-2=94%*;HEK293 MPD ctr 2-2=i;TRPC4/MOR mod=16%*;TRPC4/MOR inh 2=62%*
S=c1[nH]c(-c2ccccc2)cn1/N=C/c1ccncc1,i,0.11,i,i,i,i,.,.,
O=C(COc1ccc(Br)cc1CNC1CCCCC1)NCCc1ccccc1,i,-4.2,-5.1*,i,i,i,i,.,HEK293 MPD ctr-2=212%*;HEK293 MPD ctr 2-2=i;TRPC4/MOR mod=41%*;TRPC4/MOR inh 2=62%*
Cc1cc(C)c2nc(N3CCC(C(=O)NCc4cccnc4)CC3)sc2c1,i,-0.92,-5.3*,i,i,i,i,i,HEK293 MPD ctr-2=i;HEK293 MPD ctr 2-2=i;TRPC4/MOR mod=i;TRPC4/MOR inh 2=i
CC(C)(C)n1nnnc1C(c1ccc2ncccc2c1)N1CCC(O)CC1 (centres undefined),i,0.56,i,i,i,i,.,.,
COc1cc(C(=O)O)nc2ccccc12,i,-0.52,i,i,i,i,.,.,
CC(C)[N+](C)(CCOC(=O)C1c2ccccc2Oc2ccccc21)C(C)C,i,0.68,-9.5*,i,i,i,105%*,i,TRPC4 spec 2=i;TRPC4 spec=i;HEK293 MPD ctr 2-1=-18%*;HEK293 MPD ctr-1=i
CCCNC(=O)c1noc2c1CCc1cc(OC)ccc1-2,i,1.1,i,i,i,i,.,.,
CC1=C(C#N)S(=O)(=O)C(C#N)C(c2ccccc2)C1 (centres undefined),i,-1.4,i,i,i,i,.,.,
